As a reminder, the Ki is the equilibrium dissociation constant of an inhibitor or competing ligand from its target.

From ChEMBL document CHEMBL1122432, “Some adenine and adenosine methylene-bridged estrogens” (J Med Chem, 1983) come the findings set out here.

For assay [1], the system named is P388. The assay can be described thus: (§1) Concentration required for 50% Inhibition of P388 murine leukemia cells. Particulars: Mus musculus, read-out: ID50 (the source's name); call rule not given here. In kind it is functional. The essentials:
(§2)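 Exponentially growing P388 murine leukemia cells were kept in medium with 10% horse serum and 1 μM mercaptoethanol. They were exposed to graded drug levels, and total cell numbers were counted 24 h later. IC50 is the concentration inhibiting growth by 50% over the test period.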

The subject of assay [2] is MCF7. The assay can be described thus: Concentration required for 50% Inhibition of human breast cancer cell line MCF-7. Format: functional. Particulars: read-out: ID50 (the source's name). The essentials:
(§3)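 Human breast cancer cells were grown in glass vials in medium with 5% calf serum and treated in log phase. Compounds were dissolved in Me2SO and diluted in medium to a final solvent concentration of at most 0.2%. Growth was followed over 2-3 days, or 5 days where noted. IC30 and IC50 are the concentrations giving 30% and 50% growth inhibition. Values average two or more experiments.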

Assay [3] has as its target T1, Sulfotransferase 1E1 (Bos taurus, UniProt P19217).
T1 sequence (P19217 whole entry): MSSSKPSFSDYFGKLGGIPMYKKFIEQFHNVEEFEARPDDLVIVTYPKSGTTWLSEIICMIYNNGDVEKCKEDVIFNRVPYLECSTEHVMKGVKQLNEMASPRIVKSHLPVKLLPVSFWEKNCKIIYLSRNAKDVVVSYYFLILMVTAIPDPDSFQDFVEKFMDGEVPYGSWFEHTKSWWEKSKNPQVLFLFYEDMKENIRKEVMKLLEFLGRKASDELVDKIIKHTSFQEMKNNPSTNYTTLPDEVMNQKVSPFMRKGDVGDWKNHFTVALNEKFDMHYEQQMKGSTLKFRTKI
Briefly: Inhibition of bovine estrogen sulfotransferase by the compound. The essentials:
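Inhibitor was present at a fixed concentration in 90% aqueous Me2SO. Ki values were derived with relationships for competitive inhibitors.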

Assay [4] has as its system MCF7. The assay can be described thus: Concentration required for 30% Inhibition of human breast cancer cell line MCF-7. In kind it is functional. The essentials: as §3
In assay [5] the test system is MCF7. The assay can be described thus: Concentration required for 30% Inhibition of human breast cancer cell line MCF-7; NA means no inhibition at -20 concentration. Format: functional, cell-based. Summed up: as §3
Assay [6] relates to P388. The description is as §1. In kind it is functional, Mus musculus. The essentials: as §2
For assay [7], the system named is MCF7. Briefly: Inhibition of human breast cancer cell line MCF-7. In kind it is functional. Particulars: for IC50: read-out: ID50 (the source's name). The essentials: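 MCF-7 breast cancer cells were grown in sterile glass scintillation vials in medium with 5% calf serum and treated in log phase. Compounds were dissolved in Me₂SO and diluted in medium, with final solvent ≤0.2%. Growth was measured over 2-3 days, or 5 days where footnoted. IC₃₀/IC₅₀ is the concentration inhibiting growth by 30/50% over the test period, averaged from two or more experiments.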

For `C[C@]12CC[C@@H]3c4ccc(OCCCOC[C@H]5OC(n6cnc7c(N)ncnc76)[C@H](O)[C@@H]5O)c([N+](=O)[O-])c4CC[C@H]3[C@@H]1CCC2=O` (stereo not given in full), the IC50 in assay [1] is 15 µM; in assay [2] it was 6.4 µM. For the same compound, the Ki in assay [3] turned out to be 84 µM. The compound also had an ID30 in assay [4] of 3.6 µM.
In assay [3], `C[C@]12CC[C@@H]3c4ccc(OCCCn5cnc6c(N)ncnc65)cc4CC[C@H]3[C@@H]1CCC2=O` yielded a Ki of 1000 µM. Also, the ID30 result in assay [5] was “Not Active”.
With `C[C@]12CC[C@@H]3c4ccc(OCCCCn5cnc6c(N)ncnc65)c([N+](=O)[O-])c4CC[C@H]3[C@@H]1CCC2=O`, the IC50 in assay [2] is 4 µM. Besides, the affinity in assay [3] corresponds to a Ki of 140 µM. The compound further showed an ID50 in assay [6] of 5 µM. The same compound gave an ID30 in assay [4] of 2.1 µM.
Turning to `C[C@]12CC[C@@H]3c4ccc(OCCOC[C@H]5OC(n6cnc7c(N)ncnc76)[C@H](O)[C@@H]5O)c([N+](=O)[O-])c4CC[C@H]3[C@@H]1CCC2=O` (stereo not given in full), the IC50 in assay [1] is 70 µM; in assay [2], greater than 10 µM. The Ki in assay [3] stood at 32 µM. For the same compound, the ID30 in assay [4] came to 11 µM.
In assay [3], `C[C@]12CC[C@@H]3c4ccc(OP(=O)(O)OP(=O)(O)OC[C@H]5O[C@@H](n6c(Br)nc7c(N)ncnc76)[C@H](O)[C@@H]5OP(=O)(O)O)cc4CC[C@H]3[C@@H]1CCC2=O` displayed a Ki of 0.25 µM.
`C[C@]12CC[C@@H]3c4ccc(OCCCn5cnc6c(N)ncnc65)c([N+](=O)[O-])c4CC[C@H]3[C@@H]1CCC2=O` registered a Ki in assay [3] of 350 µM. Also, in assay [5], the ID30 entry was “Not Active”.
With `O=c1[nH]cc(F)c(=O)[nH]1` [FLUOROURACIL], in assay [7], the ID30 amounted to 0.2 µM and the IC50 worked out at 0.3 µM.
Take `COc1ccc2c(c1[N+](=O)[O-])CC[C@@H]1[C@@H]2CC[C@]2(C)C(=O)CC[C@@H]12`: in assay [7], the ID30 was greater than 10 µM and the IC50 was greater than 10 µM.
In the case of `C[C@]12CC[C@@H]3c4ccc(OCCn5cnc6c(N)ncnc65)c([N+](=O)[O-])c4CC[C@H]3[C@@H]1CCC2=O`, the IC50 in assay [1] is 30 µM; in assay [2], 10 µM. The compound further registered a Ki in assay [3] of 1000 µM. Moreover, the ID30 in assay [4] was 7.8 µM.
